From paper PMC8319936 (ACS Omega, 2021)

What was measured:
[1] = Rat pharmacokinetics; assay type: in vivo, Sprague Dawley rats; details: Sprague Dawley, plasma
Summary of the method: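 Sprague Dawley rats (N = 3) were dosed i.v. at 1 mpk in 70% PEG or by oral gavage as a methylcellulose suspension. Serial blood samples were anticoagulated and centrifuged to plasma. Parent compound was quantified in plasma, and PK parameters were calculated by noncompartmental analysis.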

[2] = PAMPA permeability; assay type: in vitro ADME
[3] = hPPB; assay type: in vitro ADME; details: human
[4] = Caco-2 permeability; assay type: in vitro ADME; details: human, Caco-2, pH 7.4
Summary of the method: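 Caco-2 cells were seeded at 80,000 cells/cm2 on polycarbonate Transwell filters and grown 21–25 days. Monolayers were pre-equilibrated with HBSS pH 7.4 for 30 min at 37 °C. Dosing solution was 50 mM nominal in HBSS, stirred overnight at room temperature, filtered and added apically (A/B) or basolaterally (B/A). Receiver sampled at 15–150 min, in duplicate. Papp (cm/s) by LC/MS/MS.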

[5] = tested on: collagen antibody-induced arthritis; assay: Murine collagen antibody-induced arthritis; assay type: in vivo, female B10.RIII mice; details: 100 mg/kg twice daily oral gavage from day 4, day 14
Summary of the method: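 Female B10.RIII mice, 8–10 weeks old, received 2 mg anti-collagen II monoclonal antibody cocktail i.p., then 37.5 μg LPS i.p. 3 days later. From day 4, compounds or vehicle (1% CMC, 0.015% Tween 80, 10 mL/kg) were given by oral gavage twice daily. Each limb was scored visually daily, days 3–14, and group mean computed. Body weight recorded every other day.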

[6] = target: catalytic domain of recombinant human MMP-8 (Homo sapiens, UniProt P22894); assay: MMP-8 biochemical assay
Summary of the method: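 FRET cleavage assay with 2 nM recombinant human MMP-8 catalytic domain and 2 μM quenched FRET peptide substrate. Incubated 30 min at 28 °C/80% humidity; fluorescence read at ex 485/em 535 nm.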

[7] = target: catalytic domain of human MMP13 (Homo sapiens, UniProt P45452); assay: Biochemical MMP-13 FRET assay; details: vs compound 13

catalytic domain of recombinant human MMP-8, sequence (P22894 100-262 limits assumed): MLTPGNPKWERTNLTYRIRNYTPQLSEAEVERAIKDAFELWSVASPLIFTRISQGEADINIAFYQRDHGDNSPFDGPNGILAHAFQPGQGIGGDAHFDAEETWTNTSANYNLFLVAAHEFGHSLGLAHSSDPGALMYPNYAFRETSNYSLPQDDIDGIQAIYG

SMILES | half-life [1] | Papp [2] | hPPB (% bound) [3] | Papp A→B at 150 min, 50 mM [4] | Papp B→A at 150 min, 50 mM [4] | overall mean arthritic score vs vehicle control [5] | IC50 [6] | loss of potency relative to 13 [7]
Cc1noc(-c2cc3cc(-c4nc(C(=O)NCc5ccncc5)[nH]c4C)ccc3[nH]2)n1 [Compound 17, 4-Methyl-5-[2-(3-methyl-[1,2,4]oxadiazol-5-yl)-1H-indol-5-yl]-1H-imidazole-2-carboxylic Acid (Pyridin-4-ylmethyl)-amide] | 0.9 h | 290 nm/s | 93 % bound | 35 nm/s | 90 nm/s | significantly reduced | 3.1 µM | –
Cc1noc(-c2cc3cc(-c4[nH]c(C(=O)NCc5ccccc5)nc4C)ccc3[nH]2)n1 [Compound 21, 4-Methyl-5-[2-(3-methyl-[1,2,4]oxadiazol-5-yl)-1H-indol-5-yl]-1H-imidazole-2-carboxylic Acid Benzylamide] | – | – | – | – | – | – | – | 10 fold
CCNC(=O)c1nc(-c2ccc3[nH]c(-c4nc(C)no4)cc3c2)c(C)[nH]1 [Compound 15, 4-Methyl-5-[2-(3-methyl-[1,2,4]oxadiazol-5-yl)-1H-indol-5-yl]-1H-imidazole-2-carboxylic Acid Ethylamide] | 1.8 h | – | – | – | – | – | – | –
